This passage reports Efficacy, EC50 and TPO results from ChEMBL document CHEMBL1134668, “Hydrazinonaphthalene and azonaphthalene thrombopoietin mimics are nonpeptidyl promoters of megakaryocytopoiesis” (J Med Chem, 2001).

As a reminder, the EC50 is the concentration needed to bring the measured effect to its halfway point. Lower therefore signals higher potency in that assay.

In assay [1] the target is T1, Thrombopoietin receptor (Homo sapiens) (UniProt P40238).
T1 sequence (whole entry): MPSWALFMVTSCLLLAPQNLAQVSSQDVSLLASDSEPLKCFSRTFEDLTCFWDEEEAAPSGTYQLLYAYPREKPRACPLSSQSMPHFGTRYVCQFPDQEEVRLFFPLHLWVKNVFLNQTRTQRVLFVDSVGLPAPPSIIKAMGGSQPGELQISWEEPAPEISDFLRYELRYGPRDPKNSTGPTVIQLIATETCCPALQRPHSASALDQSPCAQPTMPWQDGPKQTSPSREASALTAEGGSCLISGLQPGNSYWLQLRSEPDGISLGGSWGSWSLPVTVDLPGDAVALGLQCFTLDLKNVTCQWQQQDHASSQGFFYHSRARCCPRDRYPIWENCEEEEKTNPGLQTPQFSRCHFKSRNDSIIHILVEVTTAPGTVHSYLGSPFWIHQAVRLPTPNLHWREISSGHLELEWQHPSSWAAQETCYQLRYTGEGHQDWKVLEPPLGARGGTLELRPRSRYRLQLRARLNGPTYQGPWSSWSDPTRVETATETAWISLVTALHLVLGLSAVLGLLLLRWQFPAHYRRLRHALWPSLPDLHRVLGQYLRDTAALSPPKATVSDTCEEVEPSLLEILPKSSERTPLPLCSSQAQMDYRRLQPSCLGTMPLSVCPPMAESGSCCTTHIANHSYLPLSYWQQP
The assay is described as follows: Thrombopoietin luciferase activity in BAF-3 cells. It counts as cell-based. The conditions noted are these: BaF3.

Assay [2] in a line: Compound tested for UT7/TPO cell proliferation activity (%TPO) using proliferation assay. Type of assay: functional, Homo sapiens. Summed up: (§1)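 UT7/TPO cells kept in IMDM/10% FBS/glutamine plus rhTPO, starved overnight without TPO. Cells (0.2 × 10^6/mL) in starving medium incubated with compounds (0.32% DMSO final) or rhTPO, 37 °C, 5% CO2, 72 h. Pellet DNA content read by BrdU kit. Mean value over control as % of maximal-TPO response, duplicates, plotted vs concentration for EC50.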

Another assay deals with T2, Thrombopoietin receptor (Homo sapiens, UniProt P40238).
T2 sequence (P40238 whole entry): T1 sequence (whole entry)
Briefly: Effective concentration for thrombopoietin luciferase activity was determined in BAF-3 cells. It counts as cell-based, BaF3.

Assay [3] can be described thus: Compound tested for CD34+ cell differentiation activity (%TPO) using CD34+ differentiation assay. It counts as functional, Homo sapiens. Summed up:
(§2)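 Human bone marrow CD34+ cells from light density marrow cells (2 × 10^6 cells/mL) in IMDM with 20% v/v FCS and rhSCF 100 ng/mL, cultured with sample or TPO (maximal 100 ng/mL) for 10 days at 5% CO2 and 4% O2. Stained with FITC-anti-CD41 and FITC-anti-IgG1 isotype control, formaldehyde-fixed, flow cytometry; %CD41 = CD41 positive minus isotype positive.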

Assay [4] is described as follows: Effective concentration (EC50) required to inhibit CD34 cell differentiation. It counts as functional. Particulars: Homo sapiens. The method in brief:
as §2

Assay [5] can be described thus: Effective concentration required to inhibit UT7/TPO cell proliferation was determined. The conditions noted are these: Homo sapiens. It counts as functional, cell-based. The method in brief:
as §1

Structures are written as SMILES.

As to `Cc1[nH]n(-c2ccc(I)cc2)c(=O)c1/N=N/c1c(O)cc(S(=O)(=O)O)c2ccccc12`, the Efficacy in assay [1] is 81%; in assay [2], 100%; in assay [3] it was 60%. The compound further displayed an EC50 at Thrombopoietin receptor of 0.3 µM.
With `Cc1[nH]n(-c2ccc(C(C)(C)C)cc2)c(=O)c1/N=N/c1c(O)cc(S(=O)(=O)O)c2ccccc12`, the results for the EC50 (in assay [4]; at Thrombopoietin receptor) were 0.03 µM and 0.02 µM, respectively. Also, the Efficacy in assay [1] was determined as 86%. The TPO in assay [2] and in assay [3] was 100% throughout.
As to `Cc1[nH]n(-c2cccc(Cl)c2)c(=O)c1/N=N/c1c(O)cc(S(=O)(=O)O)c2ccccc12`, the figures for the Efficacy in assay [1] and in assay [2] were 34% and 45%, respectively. The concentration giving a half-maximal response (EC50) turned out to be 0.5 µM in assay [5] and 2 µM on Thrombopoietin receptor.
Consider `Cc1[nH]n(-c2ccc(Cl)c(Cl)c2)c(=O)c1/N=N/c1c(O)cc(S(=O)(=O)O)c2ccccc12`, for which the Efficacy in assay [1] was 67%; in assay [2], 70%. Also, the response at Thrombopoietin receptor was half-maximal at 0.2 µM (EC50).
For the compound `Cc1[nH]n(-c2ccc(Cl)cc2)c(=O)c1/N=N/c1c(O)cc(S(=O)(=O)O)c2ccccc12`, the results for the Efficacy in assay [1] and in assay [2] were 47% and 75%, respectively. On Thrombopoietin receptor, a half-maximal response (EC50) required 2 µM.
In the case of `Cc1[nH]n(-c2cccc(C(F)(F)F)c2)c(=O)c1/N=N/c1c(O)cc(S(=O)(=O)O)c2ccccc12`, the EC50 in assay [4] worked out at 0.1 µM; on Thrombopoietin receptor it was 0.04 µM. Moreover, the Efficacy in assay [1] was found to be 62%; in assay [3], 95%.
Take `Cc1ccc(-n2[nH]c(C)c(/N=N/c3c(O)cc(S(=O)(=O)O)c4ccccc34)c2=O)cc1C`: the EC50 in assay [4] came to 0.2 µM; on Thrombopoietin receptor, 0.04 µM. Besides, the values for the Efficacy in assay [1], in assay [2] and in assay [3] were 100%, 90% and 100%, respectively.
